Sampled rows, rich in hits. Any-hit rate of the full collection: about 1.9%.
M5 ag: CHRM5 agonism in calcium assay; CHO-K1 hM5 cells, Fluo-8 calcium fluorescence; 0% DMSO wells, 100% maximal acetylcholine response; P08912; actives 0.19% (n = 360,000); activation, % at 3 µM;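 active means activation above the run's mean over test compounds plus 3 SD, cut at about 23% in these data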;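 further: signal is peak over basal fluorescence ratio across the kinetic read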
Target sequence (P08912 whole entry, looked up): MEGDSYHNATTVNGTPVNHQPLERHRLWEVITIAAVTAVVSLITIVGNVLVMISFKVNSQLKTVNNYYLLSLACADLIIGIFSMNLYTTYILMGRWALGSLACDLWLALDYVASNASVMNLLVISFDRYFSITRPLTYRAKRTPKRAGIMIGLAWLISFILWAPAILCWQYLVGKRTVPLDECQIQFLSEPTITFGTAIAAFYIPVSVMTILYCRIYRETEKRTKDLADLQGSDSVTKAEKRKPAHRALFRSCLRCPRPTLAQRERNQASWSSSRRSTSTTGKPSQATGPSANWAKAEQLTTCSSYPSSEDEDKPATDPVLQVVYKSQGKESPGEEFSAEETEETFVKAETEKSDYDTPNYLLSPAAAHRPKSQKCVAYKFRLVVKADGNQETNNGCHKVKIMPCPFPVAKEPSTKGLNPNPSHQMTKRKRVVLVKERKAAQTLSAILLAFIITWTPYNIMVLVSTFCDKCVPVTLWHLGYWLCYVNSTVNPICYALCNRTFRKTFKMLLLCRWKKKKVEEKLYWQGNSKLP
M4 PAM: potentiates acetylcholine response at human M4 receptor. actives 0.4% (n = 360,000). activation, % at 3 µM. AID 624126. P08173. CHO-K1 hM4/Gqi5, Fluo-8 calcium fluorescence, ACh EC20; 0% = ACh EC20, 100% = maximal ACh;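 active means activation above its plate's cutoff, the mean activation of sample wells plus 3 SD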
M4 antag: CHRM4 antagonism in calcium assay; inhibition, % at 3 µM; CHO-hM4 cells, ACh EC80, Fluo-8 calcium fluorescence; actives 0.73% (n = 360,000); P08173;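 active means inhibition above its plate's cutoff, the mean inhibition of sample wells plus 3 SD, cut at about 27% in these data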;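 further: 0% = acetylcholine EC80 with DMSO and 100% = DMSO without agonist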
CHRM5 antagonist: antagonists of human muscarinic M5 receptor (CHRM5) | CHO-hM5 cells, Fluo-8 calcium fluorescence, ACh EC80 | actives 0.59% (n = 360,000) | inhibition, % at 3 µM | P08912 | AID 624040;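 active means inhibition above a per-plate cutoff, the mean of that plate's test compounds plus 3 SD, cut at about 27% in these data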;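 further: 0% = acetylcholine EC80 with DMSO and 100% = DMSO without agonist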
M4 ag: agonists of human muscarinic M4 receptor (CHRM4); CHO-K1 hM4/Gqi5, Fluo-8 calcium fluorescence; vehicle 0%, full acetylcholine response 100%; AID 624127; activation, % at 3 µM; P08173; actives 0.14% (n = 360,000);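 active means activation above the run mean over all test wells plus 3 SD, cut at about 32% in these data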;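 further: peak over basal fluorescence ratio per well then scaled between controls; 0% = DMSO wells and 100% = acetylcholine at EC100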
CHRM5 PAM: potentiates acetylcholine response at human M5 receptor; actives 0.3% (n = 360,000); P08912; activation, % at 3 µM; CHO-K1 hM5, Fluo-8 calcium, ACh EC20 PAM; 0% = ACh EC20, 100% = ACh EC100;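 active means activation above the run cutoff, the mean activation of all test compounds plus 3 SD, cut at about 18% in these data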
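Test system: CHO-K1 hM5 cells / Doses: single-point, 3 µM nominal / Times: Post-acetylcholine fluorescence recording 140 s / Technique: Fluo-8 calcium fluorescence / Measure: Max/basal fluorescence ratio as % of EC20–EC100 ACh window / Benchmarks: low control EC20 acetylcholine (0%), high control EC100 acetylcholine (100%) / Replicates: one well per compound, no replicates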
Numbers without * were called inactive.

SMILES | M5 ag | M4 PAM | M4 antag | CHRM5 antagonist | M4 ag | CHRM5 PAM
O=C1NC[C@H](Cc2ccccc2)N(C[C@@H]2CCCN2C[C@H](Cc2ccccc2)N2C[C@H](Cc3ccccc3)N(CCc3ccccc3)C(=O)C2=O)C1=O | -2.9 | 9.4 | -19.4 | -10.3 | 0.2 | 7.5
Cc1cccc(C)c1NC(=O)C(C1CC1)n1c(-c2ccc(C(F)(F)F)cc2)nc2ccccc21 (stereo not given) | 9.2 | 0.4 | -4.4 | 8.7 | 15.7 | -11.5
CCOC(=O)Nc1ccc2c(c1)N(C(=O)CCN1CCN(C)CC1)c1ccccc1S2 | -5.0 | -5.7 | 5.3 | -3.8 | 0.6 | -4.7
Cc1ccc(NS(=O)(=O)c2ccc(C(=O)N3CCCC(C(F)(F)F)C3)cc2)cc1 (stereo not given) | 53.8* | -5.6 | 13.6 | 13.2 | 34.1* | -12.4
CC(=O)OCc1c(C(F)(F)F)nn(C)c1SCc1ccc(Cl)cc1 | -7.5 | -23.9 | 56.0* | 9.9 | -3.1 | -21.0
Nc1nc(-c2ccccn2)nc(N)c1Cc1ccc(Cl)cc1Cl | 15.5 | -11.9 | 81.4* | 1.5 | 29.8 | 17.7
CCN(CC)C(=O)Cn1cc(C(=O)C(=O)N(C)C2CCN(C)CC2)c2ccccc21 | -4.0 | 17.2* | -3.6 | 6.1 | 0.1 | 2.0
OC(c1cccnc1)c1nc(/C=C/c2ccc(C(F)(F)F)cc2)cs1 (stereo not given) | 1.0 | 5.1 | -4.7 | -0.1 | 3.4 | -0.6
CCOC(=O)C1CCCN(C(=O)c2cccc3ccccc23)C1 (stereo not given) | -0.8 | -6.3 | 13.9 | 8.2 | 0.4 | -1.6
O=C(O)c1cc(Cl)ccc1-c1ccc(/C=C/c2cc(C(F)(F)F)[nH]c(=O)n2)o1 | 42.0* | -5.2 | 11.5 | 0.0 | 39.4* | -2.5
Cc1cc2nc3c(=O)n(CCc4ccccc4)c(=O)[nH]c3nc2cc1N | 31.9* | -1.7 | 0.1 | 5.5 | 8.8 | -6.7
CCOc1ccc(C2C(C#N)=C(N)SC(N)=C2C#N)cc1OCC | 5.1 | 0.6 | 5.3 | 4.3 | 5.6 | -2.9
C=C(C)COc1ccc(-c2ncnc(C(F)(F)F)c2-c2ccccc2)c(O)c1 | -5.6 | -12.4 | 26.7* | 16.8 | 3.0 | -13.9
CC1Oc2ccccc2N(CC(=O)N2CCCCC2)C1=O (stereo not given) | -3.0 | 17.2* | -24.2 | 3.9 | 2.3 | -2.2
COc1ccccc1N1CCN(C(=O)c2ccc3noc(-c4ccccc4)c3c2)CC1 | 24.9* | -0.5 | -22.8 | 4.5 | 7.7 | -13.4
O=C(NC(Nc1nc2ccc([N+](=O)[O-])cc2s1)(C(F)(F)F)C(F)(F)F)c1ccccc1Cl | 5.7 | -10.3 | 15.4 | 48.8* | 6.8 | -19.4
CC(=O)Nc1ccc(-c2ccnc3c2CC(C)(C(=O)Nc2ccc(Cl)cc2)O3)cc1 (stereo not given) | 2.3 | -4.0 | 7.1 | 6.9 | 1.7 | -3.2
O=C(Nc1ccccc1Cl)c1cc(S(=O)(=O)N2CCCC(C(=O)O)C2)ccc1F (stereo not given) | 1.9 | 51.4* | -17.8 | 4.5 | -0.8 | -3.5
Cc1nnc(N2CCOCC2)c2ccccc12 | -2.8 | 24.6* | -9.1 | -8.2 | 0.5 | 17.1
COc1ccc(CCNC(=O)Nc2nc(CN)cs2)cc1OC | -0.1 | 1.5 | -4.5 | 0.5 | 0.6 | 4.5
CCCCSc1ncc(C(=O)OCC)c(N)n1 | -6.3 | -5.3 | 1.3 | -3.1 | -0.6 | 0.4
CC(=O)OC[C@@H]1CN(Cc2ccccc2)C[C@H](n2cnc3c(N4CCN(c5ccccc5)CC4)ncnc32)O1 | 0.4 | -8.9 | -9.7 | 5.0 | 7.1 | -3.1
Cc1ccc(CN2CCC(C)(Oc3cccc(Cl)c3)C2)cc1 (stereo not given) | -2.6 | -6.0 | -2.9 | 3.5 | -0.6 | -3.7
CCN1CCN(c2ccc(S(=O)(=O)N3CCCCC3)cc2NC(=O)Cc2ccccc2)CC1 | -1.5 | -6.5 | 12.4 | 5.3 | 0.8 | -1.6
COc1cccc(NC(=O)Nc2ccc(C(C)(C)C)cc2)c1 | 4.4 | -18.0 | 18.9 | 34.8* | 12.7 | -20.3
O=C(OCc1ccccc1)N1CCCCC1c1c(Cl)cccc1Br (stereo not given) | -2.9 | -15.6 | 9.5 | 11.2 | -2.6 | -11.7
